From PubChem BioAssay
Sampled rows, rich in hits. Any-hit rate of the full collection: about 5.2%.
ALR H2O2 inh: blocks human ALR sulfhydryl oxidase activity; purified ALR, DTT oxidation, H2O2 HRP-luminol luminescence; AID 485317; 290,000 tested, 3.8% active; inhibition, % (test concentration not listed); P55789;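 active = mean replicate inhibition above about 79%, with every replicate also reaching it, limit read from the data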
Target sequence (P55789 whole entry, looked up): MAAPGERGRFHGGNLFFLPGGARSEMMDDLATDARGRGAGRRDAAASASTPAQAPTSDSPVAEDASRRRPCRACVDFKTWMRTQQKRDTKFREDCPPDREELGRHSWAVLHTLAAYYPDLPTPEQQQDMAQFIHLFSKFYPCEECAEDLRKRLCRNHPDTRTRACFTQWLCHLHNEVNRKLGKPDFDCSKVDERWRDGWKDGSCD
M18AAP inhibitor: PfM18AAP enzyme inhibition; inhibition, % at 7.35 µM; recombinant PfM18AAP, H-Glu-NHMec fluorogenic cleavage; 290,000 tested, 1.2% active;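 active = inhibition above the campaign mean inhibition over all tested compounds plus 3 SD, cut at about 28% in these data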;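 also: 0% = plate median of test compound wells and 100% = 2 mM ZnCl2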
ZTA counter: blocks Epstein-Barr virus ZTA, an EBNA-1 counter-screen; ZTA-DNA binding, fluorescence polarization; inhibition, % at 11 µM; 320,000 tested, 0.15% active; AID 2234; in the data active = inhibition above about 33%
Target sequence (P03206 whole entry, looked up): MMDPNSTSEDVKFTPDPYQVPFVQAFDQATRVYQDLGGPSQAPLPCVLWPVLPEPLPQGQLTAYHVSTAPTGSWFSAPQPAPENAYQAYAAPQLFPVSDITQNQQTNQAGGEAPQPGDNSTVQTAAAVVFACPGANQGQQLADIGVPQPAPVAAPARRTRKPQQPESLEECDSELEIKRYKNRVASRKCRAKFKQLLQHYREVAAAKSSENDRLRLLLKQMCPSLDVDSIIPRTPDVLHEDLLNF
EBNA-1 inhibitor: blocks EBNA-1 binding to DNA. EBNA-1 DNA binding, fluorescence polarization. inhibition, % at 14.8 µM. 300,000 tested, 0.34% active. AID 1950; in the data active = inhibition above about 28%
HCV NS3 hel inh: inhibitors of Hepatitis C virus NS3 helicase | NS3 helicase DNA unwinding, Cy5 molecular beacon fluorescence | inhibition, % at 10.9 µM | 290,000 tested, 0.56% active;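 active = inhibition above the mean of all tested compounds plus 3 SD, set per campaign, cut at about 35% in these data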;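 also: 0% = DMSO wells and 100% = thioflavine S control wells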
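System: NS3 helicase fragment of HCV / Schedule: 1 h at 25 °C / Control set: DMSO alone as 0% and 110 µM thioflavine S as 100% / Reagent: Cy5/quencher beacon DNA duplex and ATP to start / Technique: Cy5 fluorescence / Replication: singlicate / Evaluation: % inhibition of end-to-start signal ratio versus controls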
HCV core dimer: HCV core protein dimerization inhibition; TR-FRET GST/Flag-core106 dimerization, 1536-well; inhibition, % at 5 µM; 300,000 tested, 0.33% active;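 active = inhibition above the mean of all tested compounds plus 3 SD, set per screening campaign, cut at about 45% in these data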
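assay system = GST-tagged and Flag-tagged HCV core protein residues 1-106 | controls = unlabelled core106 and no-GST-core106 wells | incubation = compound-protein-antibody incubation 4 h at 22.5 °C | probe or stimulus = Eu donor and XL665 acceptor anti-tag antibodies | read-out = % inhibition based on acceptor/donor emission ratio | signal = TR-FRET 671 and 617 nm emission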
An asterisk follows results filed as active; nt = no result given.

SMILES	ALR H2O2 inh	M18AAP inhibitor	ZTA counter	EBNA-1 inhibitor	HCV NS3 hel inh	HCV core dimer
Cc1ccc(C2CC2/C(=N/O)c2ccc(F)cc2)cc1 (centres undefined)	-11	-14	5	8	-10	0
O=C(Nc1ccc2oc(-c3ccccc3)nc2c1)c1ccc2c(c1)OCCO2	-10	-3	-8	7	-9	0
CC(C)C[C@H](NC(=O)OC(C)(C)C)C(=O)N[C@@H](CO)[C@H](O)[C@@H]1C[C@@H]1C(=O)NC1CCCCC1	1	4	-15	-3	10	-18
Cc1ccc(NC(NC(=O)c2ccccc2[N+](=O)[O-])C(Cl)(Cl)Cl)cc1 (centres undefined)	99*	-8	-9	-12	5	-8
CCOc1ccc2ccc(OCC)c(/C=N/n3cnnc3)c2c1	nt	-5	20	-2	-3	8
CCCN1C(=O)c2cc(C(=O)O)ccc2C1O (centres undefined)	-17	1	-2	-14	12	-13
CCCn1nc(NS(=O)(=O)c2cccc3nonc23)c2cc3cccc(C)c3nc21	97*	-6	9	7	-22	5
COc1ccc(-c2cc(C(F)F)n3ncc(C(=O)n4ccnc4C)c3n2)cc1	99*	-4	-4	3	-17	1
COc1ccc(C2CC(=O)N3CN(Cc4ccco4)CSC3=C2C#N)cc1 (centres undefined)	-12	30*	-4	11	33	-2
COc1ccc(CCNC(=O)c2noc(C)c2[N+](=O)[O-])cc1OC	nt	4	16	5	9	0
O=C(CCl)N(c1ccccc1)c1c[nH]c2ccccc12	62	7	1	-10	5	4
N#Cc1cnn2ccc(-c3ccc4c(c3)CCC4)nc12	nt	1	-3	-7	-12	4
CC(=O)N1CCN(CC(=O)Nc2ccccc2Sc2ccccc2)CC1	-1	5	-4	2	1	-3
CC(=O)Nc1ccc(S(=O)(=O)NNC(=O)c2cccc(Cl)c2)cc1	99*	13	8	10	10	-3
Cc1ccc(N2C(=O)CC(Sc3cccs3)C2=O)cc1 (centres undefined)	56	-20	3	-3	-14	-5
CCOC(=O)c1c(NC(=O)C2C3CCC(O3)C2C(=O)O)sc2c1CCC(CC)C2 (centres undefined)	47	8	9	-6	30	11
Cc1c[nH]c2cccc(OCC(CNC(C)(C)C)OC(=O)c3ccccc3)c12 (centres undefined)	81*	-6	4	5	-54	-4
CCOC(=O)COc1ccc2ccccc2c1/C=C/[N+](=O)[O-]	nt	37*	0	8	14	-2
CCCCn1c(N)c(N(CC(C)C)C(=O)CCCc2nc3ccccc3s2)c(=O)[nH]c1=O	-3	nt	-5	4	nt	-1
Cc1nc(C)c(-c2csc(Nc3cccnc3)n2)s1	89*	5	7	-7	10	-2
C/C(=N\NC(=S)Nc1c(C)cccc1C)c1cc2ccccc2o1	0	2	13	0	6	2
COc1ccccc1NC(=O)NCCN1CCNC1=O	-3	-20	-2	0	4	1
COc1ccc(-n2c(SCC(=O)Nc3ccccc3OC)nc(O)cc2=O)cc1	29	-23	6	-7	19	4
O=C1CCC(C(=O)Nc2ccccc2N2CCOCC2)=NN1	19	-10	1	-12	-5	-1
CCOC(=O)N/N=C/c1cc(OC)c(O)c(OC)c1	99*	11	14	3	1	-3
SMILES	ALR H2O2 inh	M18AAP inhibitor	ZTA counter	EBNA-1 inhibitor	HCV NS3 hel inh	HCV core dimer
COC(=O)c1ccc(CSc2ncnc3c2sc2nc(N4CCOCC4)c4c(c23)CCCC4)o1	nt	3	1	7	8	66*
C/C(=N\Nc1ccccn1)c1ccc(N2CCOCC2)cc1	98*	3	3	7	-5	-11
CC(C)c1ccc(NC(=O)C2CCCN(S(=O)(=O)c3cnc[nH]3)C2)cc1 (centres undefined)	91*	2	-5	1	11	7
C=C(C)C(=O)N1CC2(CC(c3cccc(NC(=O)/C=C\C=C/C)c3)=NO2)C[C@H]1C(N)=O (some centres undefined)	1	nt	-17	-3	nt	56*
COc1ccccc1NC(=O)NNC(=O)CCc1ccccc1	-7	5	-2	-1	-3	8
COc1ccc(CCN2CC(C(=O)NCc3nc(C)c(C)s3)CCC2=O)cc1 (centres undefined)	-2	-10	0	5	3	-9
O=C(O)CSc1cc(C(=O)c2cc(F)ccc2O)cn2c(=O)c3c(-c4ccccc4)csc3nc12	19	0	24	15	23	52*
COc1ccc(NC(=O)CN(C)C(=O)c2cc3c(s2)CCC3)cc1	-4	nt	9	0	nt	70*
CCCC(=O)Nc1ccc(NC(=O)Cc2ccccc2)cn1	99*	-11	11	2	-2	0
CCOc1cc(/C=N/O)ccc1OCc1ccc(C)cc1	98*	1	9	5	-6	3
Cc1ccc(C)c(OCCC(=O)OCC(=O)NC(=O)NC2CCCC2)c1	-4	nt	-21	-4	nt	2
CC(=O)NC(CC(=O)N(C)Cc1cccc(Cl)c1Cl)c1ccccc1 (centres undefined)	nt	0	14	9	1	0
Cc1cc(C=C2C(=O)c3ccccc3C2=O)c(C)n1-c1ccccc1	1	-2	11	10	15	10
O=c1c2c3c(sc2n(CCN2CCCC2)c(=O)n1Cc1ccco1)CCCCC3	-11	-1	-3	4	-24	6
Cn1ncc2c(Nc3ccc(O)cc3)nc(Cl)nc21	91*	-5	13	7	-4	5
O=c1cc(CN2CCCCCC2)nc2sccn12	-9	-1	-1	-4	-7	-2
CCCCNC(=O)CS(=O)Cc1nc(-c2cccc(Cl)c2)oc1C (centres undefined)	100*	-3	16	-4	4	-12
C=CCNc1nc(Cl)nc(Nc2cc(Cl)ccc2OC)n1	-2	-3	nt	nt	-15	nt
C/C(=N/Nc1ccnc2cc(Cl)ccc12)c1ccc(O)cc1	93*	nt	1	10	nt	2
CC(C)Oc1ccc(CNC(=O)C2CCCN(S(=O)(=O)N3CCOCC3)C2)cc1 (centres undefined)	15	1	-10	-12	0	2
Cc1ccc(N2CCN(C(=O)N3CCOCC3)CC2)c(C)c1	nt	-3	10	2	-1	-6
CCCCCCOc1ccc(C(CC(N)=O)C(=O)O)cc1 (centres undefined)	0	-2	-14	-4	16	0
CCOC(=O)N1CCC(NC(=O)c2cc(S(=O)(=O)N3CCC4(CC3)OCCO4)ccc2F)CC1	99*	-16	-10	11	4	1
CN(Cc1ccccc1F)C(=O)COc1ccc(C(=O)c2ccccc2)cc1	-21	-9	-15	2	-16	4
Nc1nc(-c2cccs2)c(-c2cccs2)s1	nt	8	-6	0	12	6
Cn1c(-c2cccc([N+](=O)[O-])c2)cnc1NCc1ccc(C#N)cc1	99*	3	10	7	-5	-3
